Data published in ChEMBL document CHEMBL4138113, “Novel propanamides as fatty acid amide hydrolase inhibitors” (Eur J Med Chem, 2017).
Calls of active or inactive are those of the source.

Tests used:
[1] = molecular target: T1, Fatty-acid amide hydrolase 1 (Rattus norvegicus) (UniProt P97612); assay: Inhibition of rat brain FAAH at 0.3 to 100 uM using [3H]AEA as substrate after 10 mins by liquid scintillation counting analysis relative to control
T1 sequence (whole entry): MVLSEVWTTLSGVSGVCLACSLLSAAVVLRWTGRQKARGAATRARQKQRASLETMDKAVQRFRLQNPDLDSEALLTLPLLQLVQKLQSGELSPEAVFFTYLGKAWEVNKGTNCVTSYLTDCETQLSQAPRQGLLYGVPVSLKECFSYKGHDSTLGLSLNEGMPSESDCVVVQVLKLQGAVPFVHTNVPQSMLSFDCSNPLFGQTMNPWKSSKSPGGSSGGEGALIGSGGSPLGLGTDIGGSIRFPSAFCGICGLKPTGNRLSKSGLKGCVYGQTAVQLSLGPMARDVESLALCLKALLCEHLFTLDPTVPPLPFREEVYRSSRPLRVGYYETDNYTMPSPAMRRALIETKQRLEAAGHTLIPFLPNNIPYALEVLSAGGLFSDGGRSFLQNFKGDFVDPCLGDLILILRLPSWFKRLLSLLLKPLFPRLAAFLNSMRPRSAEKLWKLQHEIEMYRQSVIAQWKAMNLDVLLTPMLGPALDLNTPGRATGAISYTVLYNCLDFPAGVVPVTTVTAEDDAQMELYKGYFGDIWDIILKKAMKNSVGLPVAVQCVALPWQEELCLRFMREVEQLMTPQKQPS
Procedure, shortened: (§1)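 Rat (Wistar or Sprague-Dawley) brain homogenate without cerebella, washed and pre-incubated 15 min at 37 °C to clear endogenous substrate. Compound (in ethanol or DMSO) was mixed with 1 µg protein on ice in 10 mM Tris-HCl, 1 mM EDTA, pH 7.4. Reaction used 0.5 µM [3H]AEA with fatty acid-free BSA for 10 min at 37 °C. It was stopped with charcoal/HCl, and supernatant tritium was counted. ≥5 half-log concentrations, ≥3 experiments; maximum inhibition = 100 − fitted bottom.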

[2] = molecular target: T2, Fatty-acid amide hydrolase 1 (Mus musculus, UniProt O08914); assay: Mixed-type inhibition of B6CBAF1/J mouse brain FAAH using [3H]AEA as substrate after 10 mins by Dixon plot analysis
T2 sequence (O08914 whole entry): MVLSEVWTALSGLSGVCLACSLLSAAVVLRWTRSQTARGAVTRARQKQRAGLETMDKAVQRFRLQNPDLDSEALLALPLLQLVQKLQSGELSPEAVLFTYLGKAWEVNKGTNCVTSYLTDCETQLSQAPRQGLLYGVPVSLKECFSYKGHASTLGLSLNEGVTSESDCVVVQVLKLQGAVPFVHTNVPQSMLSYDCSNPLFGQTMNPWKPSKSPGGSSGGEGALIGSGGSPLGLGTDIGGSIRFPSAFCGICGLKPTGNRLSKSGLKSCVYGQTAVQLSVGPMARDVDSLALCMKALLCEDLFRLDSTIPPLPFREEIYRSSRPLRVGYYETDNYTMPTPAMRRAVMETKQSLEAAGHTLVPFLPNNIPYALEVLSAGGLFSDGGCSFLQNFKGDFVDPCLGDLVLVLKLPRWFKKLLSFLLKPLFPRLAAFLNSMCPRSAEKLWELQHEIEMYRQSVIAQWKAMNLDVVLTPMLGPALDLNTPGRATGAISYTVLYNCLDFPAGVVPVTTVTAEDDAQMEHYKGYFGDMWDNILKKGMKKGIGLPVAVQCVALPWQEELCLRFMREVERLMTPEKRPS
Procedure, shortened: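 Kinetic study in brain homogenate from male B6CBAF1/J mice (0.3 µg protein per assay). [3H]AEA hydrolysis ran for 10 min at 37 °C in Tris-EDTA buffer, pH 7.4, with the AEA:fatty acid-free BSA ratio held at 1:~4.5. Products were separated on charcoal and counted by scintillation. Competitive, mixed-type and non-competitive fits were compared by Akaike's criterion.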

[3] = molecular target: T3, Fatty-acid amide hydrolase 1 (Rattus norvegicus, UniProt P97612); assay: Inhibition of rat brain FAAH using [3H]AEA as substrate after 10 mins by liquid scintillation counting analysis; procedure, shortened: as §1
T3 sequence (P97612 whole entry): T1 sequence (whole entry)

[4] = molecular target: T4, Prostaglandin G/H synthase 2 (Homo sapiens) (UniProt P35354); assay: Inhibition of recombinant human COX2 using arachidonic acid/2-AG as substrate after 5 mins
T4 sequence (whole entry): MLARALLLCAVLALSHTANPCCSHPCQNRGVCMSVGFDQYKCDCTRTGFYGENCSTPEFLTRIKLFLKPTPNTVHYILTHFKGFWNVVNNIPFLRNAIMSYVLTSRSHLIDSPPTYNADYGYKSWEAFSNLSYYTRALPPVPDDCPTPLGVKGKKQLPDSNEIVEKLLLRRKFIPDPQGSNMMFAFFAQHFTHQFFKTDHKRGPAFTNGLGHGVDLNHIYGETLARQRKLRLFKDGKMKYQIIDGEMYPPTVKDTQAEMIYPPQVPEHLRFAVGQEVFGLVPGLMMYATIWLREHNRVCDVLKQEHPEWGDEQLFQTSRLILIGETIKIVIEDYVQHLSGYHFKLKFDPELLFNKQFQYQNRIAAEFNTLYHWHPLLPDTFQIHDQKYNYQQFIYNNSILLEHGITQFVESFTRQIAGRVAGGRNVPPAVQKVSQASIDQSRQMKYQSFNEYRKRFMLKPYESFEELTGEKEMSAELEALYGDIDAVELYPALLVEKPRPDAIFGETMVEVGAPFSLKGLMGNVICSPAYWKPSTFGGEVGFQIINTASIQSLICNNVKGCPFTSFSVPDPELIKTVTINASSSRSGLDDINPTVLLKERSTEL
Procedure, shortened: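 Oxygen-electrode assay at room temperature in 0.1 M Tris-HCl, pH 7.4, with 1 µM haematin, 2 mM phenol, 5 mM EDTA and 10 µM (final) arachidonic acid or 2-AG. Compound in EtOH was added and a 5 min baseline recorded. The reaction was started with ovine COX-1 or human recombinant COX-2 (200 U), and oxygen consumption was read in 10 s blocks. Means ± SEM, n = 3-4.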

| Imax [1] [%] | Ki [2] [µM] | IC50 ([3]; read-out: IC50) [µM] | IC50 ([3]; read-out: pIC50 (converted)) [µM] | inhibition [4] | SMILES |
| --- | --- | --- | --- | --- | --- |
| 100 | 3 | 0.058 | 0.0575 | inactive | CC(C(=O)Nc1ncccc1Cl)c1ccc(Nc2ccnc(C(F)(F)F)c2)cc1 (stereo not given) |
| 100 | 6.3 | 0.59 | 0.589 | inactive | Cc1cccnc1NC(=O)C(C)c1ccc(Nc2ccnc(C(F)(F)F)c2)cc1 (stereo not given) |
